Columns and labels:
Thromboxane A2 receptor = target: T1, Thromboxane A2 receptor (Homo sapiens, UniProt P21731); test: Displacement of [3H]-SQ29548 from human TP receptor expressed in CHO cells after 30 mins by liquid scintillation counting; format: cell-based
T1 sequence (P21731 whole entry): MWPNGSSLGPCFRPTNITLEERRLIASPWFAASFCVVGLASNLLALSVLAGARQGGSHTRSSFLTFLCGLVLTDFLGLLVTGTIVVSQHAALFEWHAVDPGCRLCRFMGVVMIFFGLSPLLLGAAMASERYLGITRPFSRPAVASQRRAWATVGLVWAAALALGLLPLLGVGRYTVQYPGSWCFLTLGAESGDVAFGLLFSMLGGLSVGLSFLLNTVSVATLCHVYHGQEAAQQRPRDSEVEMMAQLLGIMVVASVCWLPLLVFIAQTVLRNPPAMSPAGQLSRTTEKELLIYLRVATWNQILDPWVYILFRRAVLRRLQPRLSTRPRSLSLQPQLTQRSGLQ
In short: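 Membranes from CHO cells expressing hTP were incubated with 5.0 nM [³H]-SQ29548 and compounds at various concentrations. Buffer was 10 mM Tris–HCl pH 7.5 with 100 mM NaCl, for 30 min at room temperature. Samples were filtered on GF/B, washed with the same buffer, dried 60 min at 60 °C and scintillation counted. Nonspecific binding was set with excess unlabeled SQ29548.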

Prostacyclin receptor = Prostacyclin receptor (Homo sapiens, UniProt P43119); test: Displacement of [3H]-Iloprost from human IP receptor expressed in CHO cells after 30 mins by liquid scintillation counting; format: cell-based
In short: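 Membranes from CHO cells expressing hIP were incubated with 5.0 nM [³H]Iloprost and compounds at various concentrations. Buffer was 50 mM Tris–HCl pH 7.5 with 1 mM EDTA and 10 mM MgCl₂, for 30 min at room temperature. Samples were filtered on GF/B, washed with 10 mM Tris–HCl/100 mM NaCl pH 7.5, dried 60 min at 60 °C and scintillation counted.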

[1] = target: T2, Prostaglandin E2 receptor EP1 subtype (Mus musculus, UniProt P35375); test: Displacement of [3H]-PGE2 from mouse EP1 receptor expressed in CHO cells after 20 mins by liquid scintillation counting; format: cell-based
T2 sequence (P35375 whole entry): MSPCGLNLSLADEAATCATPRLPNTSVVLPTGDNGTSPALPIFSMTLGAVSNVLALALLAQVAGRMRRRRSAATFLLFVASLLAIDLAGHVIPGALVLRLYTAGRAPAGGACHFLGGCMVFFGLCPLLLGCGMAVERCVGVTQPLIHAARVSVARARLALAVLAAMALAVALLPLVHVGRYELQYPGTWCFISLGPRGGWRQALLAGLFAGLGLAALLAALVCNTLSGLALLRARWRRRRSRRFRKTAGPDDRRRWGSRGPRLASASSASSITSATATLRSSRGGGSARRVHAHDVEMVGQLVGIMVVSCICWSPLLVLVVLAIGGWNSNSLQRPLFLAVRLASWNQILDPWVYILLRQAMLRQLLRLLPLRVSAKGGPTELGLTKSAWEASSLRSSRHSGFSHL
In short: (§1)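 Membranes from CHO cells stably expressing mEP1, mEP2, mEP3a, mEP4 or mFP were used. The radioligand was 2.5 nM [³H]PGE₂ for EP receptors and 2.5 nM [³H]PGF2α for FP. Buffer was 10 mM KH₂PO₄–KOH pH 6.0 with 1 mM EDTA, 10 mM MgCl₂ and 100 mM NaCl. Incubation was at room temperature, 20 min for mEP1 and 60 min for the others. Samples were filtered on GF/B, washed with phosphate/NaCl pH 6.0, dried 60 min at 60 °C and scintillation counted.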

[2] = target: T3, Prostaglandin D2 receptor (Mus musculus, UniProt P70263); test: Antagonist activity at mouse DP receptor expressed in CHO cells assessed as inhibition of PGD2-induced cAMP accumulation after 10 mins by enzyme immunoassay in the presence of 0.1% BSA; format: functional, cell-based
T3 sequence (P70263 whole entry): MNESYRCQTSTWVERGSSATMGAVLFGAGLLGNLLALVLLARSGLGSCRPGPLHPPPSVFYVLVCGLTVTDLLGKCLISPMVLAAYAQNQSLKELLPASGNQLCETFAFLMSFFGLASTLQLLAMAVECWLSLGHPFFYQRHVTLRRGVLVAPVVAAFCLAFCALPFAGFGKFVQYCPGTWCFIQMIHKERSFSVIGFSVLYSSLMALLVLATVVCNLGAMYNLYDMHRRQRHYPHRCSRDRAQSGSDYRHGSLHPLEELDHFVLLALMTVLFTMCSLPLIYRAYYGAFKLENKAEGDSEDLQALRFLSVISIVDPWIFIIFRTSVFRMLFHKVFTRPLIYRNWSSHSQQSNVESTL
In short: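 CHO cells stably expressing mDP were seeded at 1 × 10⁵ cells/well and grown 2 days. They were preincubated about 10 min at 37 °C in MEM with Diclofenac, then given assay medium (MEM, 0.1% BSA, 1 mM IBMX, Diclofenac). Test compound at various concentrations plus 10 nM PGD₂ was added for 10 min at 37 °C. The reaction was stopped with ice-cold 10% TCA and TCA was extracted. cAMP was measured by EIA. IC50 came from cAMP relative to the PGD₂-only maximum.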

Cavia porcellus [3] = test: Inhibition of OVA-induced vascular permeability in guinea pig conjunctiva at 3 mg/kg, po administered 1 hr before antigen challenge measured after 30 mins; format: functional
In short: (§2)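 Male Hartley guinea pigs were sensitized i.p. with OVA (1 mg) plus inactivated Bordetella pertussis. Two weeks later they were challenged with topical OVA (1%, 20 µL/eye), followed at once by Evans blue (20 mg/kg iv). Compound was given orally 1 h before challenge. After 30 min, conjunctiva was removed and extracted in DMF at 37 °C. Dye was read at 620 nm against a standard curve.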

[4] = target: T4, Prostaglandin E2 receptor EP3 subtype (Mus musculus, UniProt P30557); test: Displacement of [3H]-PGE2 from mouse EP3 receptor expressed in CHO cells after 60 mins by liquid scintillation counting; format: cell-based; in short: as §1
T4 sequence (P30557 whole entry): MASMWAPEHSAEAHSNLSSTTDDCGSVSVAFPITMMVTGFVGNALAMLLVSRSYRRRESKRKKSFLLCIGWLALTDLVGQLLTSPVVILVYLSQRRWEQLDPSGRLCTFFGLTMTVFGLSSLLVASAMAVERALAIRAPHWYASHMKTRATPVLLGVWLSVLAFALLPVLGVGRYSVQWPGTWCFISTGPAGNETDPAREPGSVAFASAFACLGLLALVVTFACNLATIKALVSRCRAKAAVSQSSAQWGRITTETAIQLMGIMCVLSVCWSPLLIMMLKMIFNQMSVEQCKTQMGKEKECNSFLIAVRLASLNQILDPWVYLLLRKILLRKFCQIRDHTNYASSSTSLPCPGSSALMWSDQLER

[5] = target: Prostaglandin F2-alpha receptor (Mus musculus, UniProt P43117); test: Displacement of [3H]-PGF2-alpha from mouse FP receptor expressed in CHO cells after 60 mins by liquid scintillation counting; format: cell-based; in short: as §1
[6] = target: T3, Prostaglandin D2 receptor; test: Displacement of [3H]-PGD2 from mouse DP receptor expressed in CHO cells after 20 mins by liquid scintillation counting; format: cell-based
In short: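 Membranes from CHO cells stably expressing mDP were incubated with 2.5 nM [³H]PGD₂ and compounds at various concentrations. Buffer was 25 mM HEPES–NaOH pH 7.4 with 1 mM EDTA, 5 mM MgCl₂ and 10 mM MnCl₂, for 20 min at room temperature. Samples were filtered on GF/B and washed with Tris–HCl pH 7.4, NaCl, 0.01% BSA. Filters were dried 60 min at 60 °C and read by scintillation counting. Nonspecific binding was set with excess unlabeled PGD₂.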

[7] = target: Prostaglandin E2 receptor EP4 subtype (Mus musculus, UniProt P32240); test: Displacement of [3H]-PGE2 from mouse EP4 receptor expressed in CHO cells after 60 mins by liquid scintillation counting; format: cell-based; in short: as §1
[8] = target: Prostaglandin E2 receptor EP2 subtype (Mus musculus, UniProt Q62053); test: Displacement of [3H]-PGE2 from mouse EP2 receptor expressed in CHO cells after 60 mins by liquid scintillation counting; format: cell-based; in short: as §1
Cavia porcellus [9] = test: Inhibition of OVA-induced vascular permeability in guinea pig conjunctiva at 1 mg/kg, po administered 1 hr before antigen challenge measured after 30 mins; format: functional; in short: as §2

Sequence of Prostacyclin receptor (P43119 whole entry): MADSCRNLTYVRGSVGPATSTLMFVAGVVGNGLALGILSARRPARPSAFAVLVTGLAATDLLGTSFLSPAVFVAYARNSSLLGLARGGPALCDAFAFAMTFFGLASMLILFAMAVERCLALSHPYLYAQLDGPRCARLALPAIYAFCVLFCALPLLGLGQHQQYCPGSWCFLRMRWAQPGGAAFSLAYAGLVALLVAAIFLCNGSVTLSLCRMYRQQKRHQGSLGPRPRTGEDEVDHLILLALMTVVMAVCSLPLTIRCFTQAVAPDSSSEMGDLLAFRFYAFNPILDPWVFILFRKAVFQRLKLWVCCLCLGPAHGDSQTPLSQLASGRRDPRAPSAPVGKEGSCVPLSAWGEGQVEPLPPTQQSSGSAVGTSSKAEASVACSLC
Sequence of Prostaglandin F2-alpha receptor (P43117 whole entry): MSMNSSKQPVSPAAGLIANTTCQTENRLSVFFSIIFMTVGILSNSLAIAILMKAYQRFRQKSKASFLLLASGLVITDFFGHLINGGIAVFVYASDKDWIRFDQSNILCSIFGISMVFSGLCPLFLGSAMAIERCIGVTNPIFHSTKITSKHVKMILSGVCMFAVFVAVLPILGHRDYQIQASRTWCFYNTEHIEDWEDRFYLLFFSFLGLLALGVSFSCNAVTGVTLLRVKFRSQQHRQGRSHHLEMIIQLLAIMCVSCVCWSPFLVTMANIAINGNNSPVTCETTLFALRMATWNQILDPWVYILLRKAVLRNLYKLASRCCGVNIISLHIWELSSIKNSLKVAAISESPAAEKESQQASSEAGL
Sequence of Prostaglandin E2 receptor EP2 subtype (Q62053 whole entry): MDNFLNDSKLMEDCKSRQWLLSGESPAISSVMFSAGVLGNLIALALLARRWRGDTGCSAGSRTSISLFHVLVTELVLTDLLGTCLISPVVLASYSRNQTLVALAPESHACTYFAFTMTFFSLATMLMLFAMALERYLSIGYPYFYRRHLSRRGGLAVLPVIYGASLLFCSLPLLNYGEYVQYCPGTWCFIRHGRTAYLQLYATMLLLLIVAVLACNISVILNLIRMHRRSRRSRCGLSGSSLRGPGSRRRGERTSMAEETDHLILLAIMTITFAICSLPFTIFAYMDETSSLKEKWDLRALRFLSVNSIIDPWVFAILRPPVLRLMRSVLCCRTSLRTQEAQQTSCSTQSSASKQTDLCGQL
Sequence of Prostaglandin E2 receptor EP4 subtype (P32240 whole entry): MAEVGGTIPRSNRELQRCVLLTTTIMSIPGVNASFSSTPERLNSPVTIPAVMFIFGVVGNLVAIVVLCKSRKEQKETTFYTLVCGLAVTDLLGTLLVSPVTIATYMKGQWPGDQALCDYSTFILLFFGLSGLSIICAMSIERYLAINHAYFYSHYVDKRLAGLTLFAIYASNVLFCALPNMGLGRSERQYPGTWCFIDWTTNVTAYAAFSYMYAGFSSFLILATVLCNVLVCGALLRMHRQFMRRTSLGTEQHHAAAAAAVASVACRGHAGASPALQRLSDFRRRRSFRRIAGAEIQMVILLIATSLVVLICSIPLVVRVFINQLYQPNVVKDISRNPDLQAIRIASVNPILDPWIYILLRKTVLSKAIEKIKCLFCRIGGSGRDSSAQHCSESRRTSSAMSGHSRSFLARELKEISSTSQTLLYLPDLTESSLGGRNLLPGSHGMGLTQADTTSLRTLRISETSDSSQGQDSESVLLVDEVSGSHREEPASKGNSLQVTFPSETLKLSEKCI

Row | Compound | IC50 (Thromboxane A2 receptor) | Ki (Prostacyclin receptor) | Ki [1] | IC50 [2] | Ki [4] | Ki [5] | Ki [6] | Ki [7] | Ki [8] | Ki (Thromboxane A2 receptor) | inhibition in vivo at 3 mg/kg (Cavia porcellus [3]) | inhibition in vivo at 1 mg/kg (Cavia porcellus [9])
1 | Cc1c(CC(=O)O)c2cc(F)ccc2n1C(=O)c1ccc(OC[C@@H]2CN(C)c3ccccc3O2)cc1Cl | > 10000 nM | 200 nM | > 10000 nM | 1.6 nM | 3200 nM | 1200 nM | 5.2 nM | 4100 nM | 370 nM | – | 52% | –
2 | CCN1c2ccccc2C[C@@H]1COc1ccc(C(=O)n2c(C)c(CC(=O)O)c3ccccc32)c(C)c1 | 7600 nM | 2200 nM | > 10000 nM | 2.2 nM | 2800 nM | 1400 nM | 4.8 nM | 1600 nM | 2700 nM | – | – | 42%
3 | Cc1cc(OC[C@@H]2CN(C)c3ccccc3O2)ccc1C(=O)n1c(C)c(CC(=O)O)c2ccccc21 | > 10000 nM | 130 nM | 2900 nM | 1.1 nM | 3600 nM | 2600 nM | 3.5 nM | > 10000 nM | 500 nM | – | 29% | –

Stronger by Ki (Prostacyclin receptor), values ahead:

Row | IC50 (Thromboxane A2 receptor) | Ki (Prostacyclin receptor) | Ki [1] | IC50 [2] | Ki [4] | Ki [5] | Ki [6] | Ki [7] | Ki [8] | Ki (Thromboxane A2 receptor) | Compound | inhibition in vivo at 3 mg/kg (Cavia porcellus [3]) | inhibition in vivo at 1 mg/kg (Cavia porcellus [9])
4 | – | 92 nM | > 10000 nM | 2.2 nM | > 10000 nM | – | 4.4 nM | > 10000 nM | 600 nM | – | Cc1c(CC(=O)O)c2ccccc2n1C(=O)c1ccc(OC[C@@H]2CN(C)c3ccccc3O2)cc1Cl | 48% | –
5 | – | 37 nM | – | 2.4 nM | – | 3100 nM | 16 nM | > 10000 nM | – | 260 nM | Cc1cc2c(CC(=O)O)cccc2n1C(=O)c1ccc(OC[C@@H]2CN(C)c3ccccc3O2)cc1 | 41% | 23%

Source: ChEMBL document CHEMBL1811829, “Discovery of selective indole-based prostaglandin D₂ receptor antagonist” (Bioorg Med Chem, 2011)
